# From ChEMBL document CHEMBL1926518, “Synthesis of macrolones with central piperazine ring in the linker and its influence on antibacterial activity” (2011)
# Assays:
# Type in all cases: functional
# Staphylococcus aureus [1] = test: Antibacterial activity against erythromycin-sensitive Staphylococcus aureus ATCC 13709 by broth microdilution technique
# How it was run: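 MIC by broth microdilution per CLSI guidelines with doubling dilutions of compounds. Before testing, staphylococci were grown on Mueller–Hinton agar. Values reported in µg/mL.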
# Streptococcus pneumoniae [2] = test: Antibacterial activity against erythromycin-sensitive Streptococcus pneumoniae SP030 by broth microdilution technique
# How it was run: (§1)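 Streptococcal MICs by CLSI broth microdilution with doubling dilutions, but with 5% horse serum in the medium in place of lysed blood. Before testing, strains were grown on Columbia agar with 5% sheep blood. Values reported in µg/mL.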
# Streptococcus pyogenes [3] = test: Antibacterial activity against erythromycin-sensitive Streptococcus pyogenes 3565 by broth microdilution technique; how it was run: as §1
# Staphylococcus aureus [4] = test: Antibacterial activity against inducible macrolide, licosamide and streptogramin-resistant Staphylococcus aureus 90256/97 by broth microdilution technique
# How it was run: (§2)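 MICs were determined by CLSI broth microdilution, with double dilutions of compound. Staphylococci were grown on Mueller–Hinton agar before testing. Results are given in µg/mL.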
# Streptococcus pneumoniae [5] = test: Antibacterial activity against inducible macrolide-resistant, constitutive licosamide and streptogramin-resistant Streptococcus pneumoniae 134 GR-Micro by broth microdilution technique
# How it was run: (§3)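 MICs were determined by CLSI broth microdilution, with double dilutions of compound. In the streptococcal medium, 5% horse serum replaced lysed blood. Streptococci were grown on Columbia agar with 5% sheep blood before testing. Results are given in µg/mL.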
# Streptococcus pyogenes [6] = test: Antibacterial activity against inducible macrolide, licosamide and streptogramin-resistant Streptococcus pyogenes Finland 11 by broth microdilution technique; how it was run: as §3
# Staphylococcus aureus [7] = test: Antibacterial activity against constitutive macrolide, licosamide and streptogramin-resistant Staphylococcus aureus PK2 by broth microdilution technique; how it was run: as §2
# Streptococcus pneumoniae [8] = test: Antibacterial activity against constitutive macrolide, licosamide and streptogramin-resistant Streptococcus pneumoniae 58 Spain by broth microdilution technique; how it was run: as §3
# Streptococcus pyogenes [9] = test: Antibacterial activity against constitutive macrolide, licosamide and streptogramin-resistant Streptococcus pyogenes 166 GR-Micro by broth microdilution technique; how it was run: as §3
# Staphylococcus aureus [10] = test: Antibacterial activity against efflux-mediated macrolide-resistant Staphylococcus aureus PK1 by broth microdilution technique; how it was run: as §2
# Streptococcus pneumoniae [11] = test: Antibacterial activity against efflux-mediated macrolide-resistant Streptococcus pneumoniae Ci137 by broth microdilution technique; how it was run: as §3
# Streptococcus pyogenes [12] = test: Antibacterial activity against efflux-mediated macrolide-resistant Streptococcus pyogenes 3 Finland by broth microdilution technique; how it was run: as §3
# Haemophilus influenzae = test: Antibacterial activity against Haemophilus influenzae ATCC 49247 by broth microdilution technique
# How it was run: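 MIC by broth microdilution per CLSI guidelines with doubling dilutions of compounds. Before testing, organisms were grown on Mueller-Hinton chocolate agar. Values reported in µg/mL.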
# Moraxella catarrhalis = test: Antibacterial activity against Moraxella catarrhalis ATCC 23246 by broth microdilution technique
# How it was run: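 MIC by broth microdilution per CLSI guidelines with doubling dilutions of compounds. Before testing, organisms were grown on Columbia agar with 5% sheep blood. Values reported in µg/mL.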
SMILES,MIC (Staphylococcus aureus [1]) [µg/mL],MIC (Streptococcus pneumoniae [2]) [µg/mL],MIC (Streptococcus pyogenes [3]) [µg/mL],MIC (Staphylococcus aureus [4]) [µg/mL],MIC (Streptococcus pneumoniae [5]) [µg/mL],MIC (Streptococcus pyogenes [6]) [µg/mL],MIC (Staphylococcus aureus [7]) [µg/mL],MIC (Streptococcus pneumoniae [8]) [µg/mL],MIC (Streptococcus pyogenes [9]) [µg/mL],MIC (Staphylococcus aureus [10]) [µg/mL],MIC (Streptococcus pneumoniae [11]) [µg/mL],MIC (Streptococcus pyogenes [12]) [µg/mL],MIC (Haemophilus influenzae) [µg/mL],MIC (Moraxella catarrhalis) [µg/mL]
CCOC(=O)c1cn(CC)c2ccc(CCCN3CCN(CCC(=O)O[C@H]4[C@H](C)O[C@@H](O[C@H]5[C@H](C)[C@@H](O[C@@H]6O[C@H](C)C[C@H](N(C)C)[C@H]6O)[C@](C)(OC)C[C@@H](C)C(=O)[C@H](C)[C@@H](O)[C@](C)(O)[C@@H](CC)OC(=O)[C@@H]5C)C[C@@]4(C)OC)CC3)cc2c1=O,4,≤ 0.125,≤ 0.125,> 64,16,0.25,> 64,8,16,> 64,≤ 0.125,≤ 0.125,> 64,4
CCOC(=O)c1cn(CC)c2ccc(/C=C/CN3CCN(C(=O)OC(C)(C)C)CC3)cc2c1=O,> 64,64,> 64,> 64,> 64,> 64,> 64,> 64,> 64,> 64,> 64,> 64,> 64,> 64
CCOC(=O)c1cn(CC)c2ccc(C#CCN3CCN(C(=O)OC(C)(C)C)CC3)cc2c1=O,> 64,> 64,> 64,> 64,> 64,> 64,> 64,> 64,> 64,> 64,> 64,> 64,> 64,> 64
CC[C@H]1OC(=O)[C@H](C)[C@@H](O[C@H]2C[C@@](C)(OC)[C@@H](O)[C@H](C)O2)[C@H](C)[C@@H](O[C@@H]2O[C@H](C)C[C@H](N(C)C)[C@H]2O)[C@](C)(O)C[C@@H](C)CN(C)[C@H](C)[C@@H](O)[C@]1(C)O [AZITHROMYCIN],0.5,≤ 0.125,≤ 0.125,> 64,> 64,16,> 64,> 64,> 64,> 64,8,8,1,≤ 0.125
CCOC(=O)c1cn(CC)c2ccc(CCCN3CCN(CCC(=O)O[C@H]4[C@H](C)O[C@@H](O[C@H]5[C@H](C)[C@@H](O[C@@H]6O[C@H](C)C[C@H](N(C)C)[C@H]6O)[C@](C)(O)C[C@@H](C)CN(C)[C@H](C)[C@@H](OC)[C@](C)(O)[C@@H](CC)OC(=O)[C@@H]5C)C[C@@]4(C)OC)CC3)cc2c1=O,4,≤ 0.125,≤ 0.125,> 64,32,2,> 64,8,> 64,> 64,2,2,32,0.25
CC[C@H]1OC(=O)[C@H](C)[C@@H](O[C@H]2C[C@@](C)(OC)[C@@H](OCCCN3CCN(CCCc4ccc5c(c4)c(=O)c(C(=O)O)cn5CC)CC3)[C@H](C)O2)[C@H](C)[C@@H](O[C@@H]2O[C@H](C)C[C@H](N(C)C)[C@H]2O)[C@](C)(O)C[C@@H](C)CN(C)[C@H](C)[C@@H](O)[C@]1(C)O,8,≤ 0.125,0.5,> 64,32,4,> 64,8,> 64,32,0.25,8,32,–
CCOC(=O)c1cn(CC)c2ccc(C#CCN3CCN(CCC(=O)O[C@H]4[C@H](C)O[C@@H](O[C@H]5[C@H](C)[C@@H](O[C@@H]6O[C@H](C)C[C@H](N(C)C)[C@H]6O)[C@](C)(OC)C[C@@H](C)C(=O)[C@H](C)[C@@H](O)[C@](C)(O)[C@@H](CC)OC(=O)[C@@H]5C)C[C@@]4(C)OC)CC3)cc2c1=O,0.25,≤ 0.125,≤ 0.125,> 64,1,≤ 0.125,> 64,≤ 0.125,8,32,≤ 0.125,–,4,1
